Screening results: PubChem, several laboratories
DSG3 Ab inh – inhibitors of pemphigus antibody binding to DSG3, primary screen, biochemical, bead-based, flow cytometry, scFv-GFP; DSG3-coupled beads, scFv-anti-DSG3-GFP binding; hits give low values; Desmoglein-3 (Homo sapiens), P32926; binding (percent of control), % at 10 µM; 0.48% of 310,000 active;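 active means binding more than 3 SD below its plate's average and above zero; inconclusive means below that plate limit but binding exactly zero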;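 further: hits lower antibody fragment binding to DSG3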
Myeloid diff 2 – induction of myeloid progenitor differentiation, primary screen, cell-based, flow cytometry, MLPCN library. ER-HoxA9 myeloid progenitors, lysozyme-GFP differentiation. calls only at 10 µM. 1% of 360,000 active;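 active means normalized GFP-positive differentiation at or above the plate's own cutoff, the solvent-only control mean plus 3 SD; inconclusive means no clear call, values can overlap the other calls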;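 further: cells exposed to compound for four days before flow analysis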
Cardio protect – cardioprotection against H2O2-induced cell death, primary screen, uHTS, H9c2 cells, ATPLite luminescence. AID 588492, 2011. 0.63% of 360,000 active. protection from H2O2 cell death, % at 20 µM. H9c2 cardiomyocytes, H2O2 injury protection, 2 h;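 active means compounds giving at least 50% protection of heart cells from peroxide-induced death in the single-dose screen, raw or plate-pattern-corrected value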;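 further: 0% = DMSO wells with peroxide and 100% = DMSO wells without peroxide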
SENP1 FRET inh – human SENP1 catalytic domain inhibitors, primary screen, biochemical, FRET, uHTS; Sentrin-specific protease 1 (Homo sapiens), Q9P0U3; recombinant SENP1 catalytic domain, CyPet-SUMO1-YPet FRET cleavage; inhibition, % at 10 µM; 0.21% of 360,000 active;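 active means inhibition at least 30% at 10 µM, raw YFP signal under a set limit, fluorescence ratio 0.5 to 1.5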;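 further: 0% = enzyme with DMSO and 100% = no enzyme wells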
Target sequence (Q9P0U3 419-644 limits assumed): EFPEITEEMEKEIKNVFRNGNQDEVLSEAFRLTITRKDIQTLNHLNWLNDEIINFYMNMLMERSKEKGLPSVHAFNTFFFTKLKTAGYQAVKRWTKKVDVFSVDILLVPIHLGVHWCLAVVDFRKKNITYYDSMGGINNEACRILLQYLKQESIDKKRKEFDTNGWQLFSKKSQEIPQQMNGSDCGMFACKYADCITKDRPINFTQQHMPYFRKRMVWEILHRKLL
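Test system: hSENP1 catalytic domain, recombinant; Amount: 20 pM final SENP1 enzyme; Medium: Tris pH 8 buffer plus EDTA, NaCl, BME, BSA, NP40, catalase; Schedule: 50 min enzyme reaction, room temperature, light-protected; Technique: FRET fluorescence in CFP and YFP emission channels; Controls: no-enzyme wells low, DMSO-plus-enzyme wells high control.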
Exocytosis inh – LAMP-1 surface exposure blockers, TALL-104 cells – cell-based, flow cytometry, MLPCN library, primary screen; TALL-104 LAMP-1 surface exposure; cells stimulated with thapsigargin and PMA; 0.66% of 360,000 active; inhibition, % at 10 µM;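 active means inhibition above about 55%, limit read from the data; inconclusive means no clear call, values can overlap the other calls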
HNF4A DNA FP – change in binding of human HNF4A to DNA, primary screen, biochemical, fluorescence polarization, FITC-DNA | 1 h | activity change, % at 10 µM | 0.3% of 360,000 active; in the data active means activity change above about 30%, passing the limit was not always enough
Numbers without * were called inactive; i = inactive; ? = inconclusive; . = not tested or not shown; + = active, no number. Shown are actives, neighbours in structure and some others; about 3% of the full set was active somewhere.

SMILES	DSG3 Ab inh	Myeloid diff 2	Cardio protect	SENP1 FRET inh	Exocytosis inh	HNF4A DNA FP
O=C(CCCSc1nc2sc3c(c2c(=O)[nH]1)CCC3)NCCO	.	i	87.6*	2.4	1.3	1.8
Cc1ccc(NC(=S)N/N=C2\CCCCC2C)cc1 (centres undefined)	103.1	+	1.5	0.4	-9.7	-0.1
COc1cc(/C=N/N2C(=O)CSC2=S)cc(Br)c1O	116.4	i	-8.0	10.3	18.5	75.8*
CCCCCCCCCCOC(=O)Cn1c(COc2ccc(OC)cc2)[n+](C)c2ccccc21	99.3	i	-19.9	-5.9	64.9*	6.3
CCOC(=O)Cn1nnnc1C(CC)N(Cc1cccs1)Cc1cc2cc(C)ccc2[nH]c1=O (centres undefined)	99.4	i	2.2	2.8	-0.6	-1.3
CC(/C=C/C=C/c1ccccc1)=N/NC(=O)c1ccc2c(c1)OCCO2	90.4	i	12.3	5.4	-4.0	-8.2
Cc1ccc2cccc(NC(=S)NC(=O)c3ccnn3C)c2n1	101.9	+	42.1	-3.0	0.3	3.5
CC(C)c1cc(C(C)C)c(S(=O)(=O)NNC(=O)c2ccncc2)c(C(C)C)c1	94.0	i	-2.1	3.9	-0.1	0.2
Nc1c(C(=O)N/N=C/c2ccc(Cl)cc2)cnn1-c1ccccc1	.	i	3.0	2.3	-8.5	2.2
Cc1cc2c3ccccc3ncn2n1	95.7	i	4.0	2.7	9.8	-0.8
CC1Cc2nc(SCC(=O)c3ccccc3)n(Cc3ccccc3)c(=O)c2S1 (centres undefined)	100.6	+	7.5	2.5	-5.1	-1.0
Cc1cccc(NC(=O)c2nc[nH]c2C(=O)NCCCCNC(=O)c2[nH]cnc2C(=O)Nc2cccc(C)c2)c1	98.8	i	55.7*	1.7	-0.1	0.9
CC(=O)Nc1ccccc1OC(C)C(=O)NC(C)c1ccc(F)cc1 (centres undefined)	.	i	11.1	-0.4	-0.3	-3.4
COc1cccc(/C=N/Nc2nc(Nc3ccc([N+](=O)[O-])cc3)nc(N3CCCC3)n2)c1O	.	?	20.5	0.5	1.8	-2.3
COc1cc(C(=O)Nc2nc(-c3cccs3)cs2)cc(OC)c1OC	98.7	i	81.1*	-0.2	27.7	-0.5
CC1=C/C(=N\OS(=O)(=O)c2ccccc2)C(C)=CC1=O	69.1	?	-17.1	-0.9	99.1*	-4.3
CCOC(=O)c1[nH]cnc1C(=O)Nc1ccccc1OC	104.4	i	-1.5	3.3	-2.2	-3.5
O=C(Oc1ccccc1)c1ccc(-n2cnnn2)cc1	101.1	i	7.4	1.4	-0.6	1.1
CCN(CC)S(=O)(=O)c1ccc(NN=C2CCN(C)CC2)c([N+](=O)[O-])c1	104.7	i	0.0	1.8	4.3	0.2
Cc1nc(-n2nnc3cc(C)c(C)cc32)c2c3c(sc2n1)CCCC3	101.5	+	-2.9	-1.5	-1.2	-0.9
Cc1ccc(C)c(Nc2nc3c(S(=O)(=O)c4ccccc4)nnn3c3ccccc23)c1	93.1	i	-5.8	-1.9	-6.2	-0.1
Oc1ccc(/C=N/N=C(c2ccccc2)c2ccccc2)c(O)c1O	52.2	i	85.4*	-32.0	-1.8	-4.7
CCOC(=O)Cn1c(-c2nonc2NC(=O)c2ccccc2F)nc2ccccc21	.	+	-9.5	-31.6	0.6	13.4
COc1ccc(-c2nnn(CC(=O)NCCc3ccc(OC)c(OC)c3)n2)cc1	38.1*	i	-2.5	1.3	-5.0	-3.2
[O-][n+]1c2c(c3c4non(O)c4ccc31)CCCC2	118.6	.	-22.7	3.0	0.8	4.2
SMILES	DSG3 Ab inh	Myeloid diff 2	Cardio protect	SENP1 FRET inh	Exocytosis inh	HNF4A DNA FP
N#C/C(=C/c1ccc(N2CCOCC2)o1)C(=O)Nc1ccccc1	161.6	+	-14.9	-33.2	-1.2	210.5
COc1c(-c2ccc(O)cc2)oc2cc(O)cc(O)c2c1=O	107.3	i	-1.5	1.7	2.2	-5.3
CC(=O)Oc1ccc(C(=O)Nc2cccc(-c3nnc(-c4ccco4)o3)c2)cc1	106.6	+	26.2	1.2	-1.8	-5.6
COc1ccc(C2/C=C\CC(NC(=O)OCC3c4ccccc4-c4ccccc43)CC(=O)N2Cc2ccccc2F)cc1 (centres undefined)	83.2*	i	-6.2	-1.6	-1.1	5.1
CCOc1cc(/C=C2\SC(=N)N(c3nccs3)C2=O)ccc1OCCN1CCOCC1	101.6	i	53.9*	-18.8	-2.2	0.1
CC1CCN(C(=O)c2ncn3c2c(=O)[nH]c2cccnc23)CC1	95.4	i	-2.6	-3.1	11.5	0.5
N#Cc1c(SCC(=O)Nc2ccccc2)nsc1SCC(=O)Nc1ccccc1	66.5*	i	-4.6	0.1	0.1	-1.4
O=C(N/N=C/c1cc(Cl)ccc1O)c1ccccc1Br	88.6	?	76.6*	-13.0	-2.2	-6.5
CCCCCCCCC(c1nc2cc(C)c(C)cc2[nH]1)n1c(=O)c(-c2ccccc2Br)nc2ccccc21 (centres undefined)	.	i	-2.9	-143.1	1.9	1.3
COc1ccccc1NC(=O)C(Sc1ccccc1)c1ccccc1 (centres undefined)	93.1	i	-4.8	4.6	-5.4	1.5
O=C(NCc1ccco1)c1ccc(Cl)nc1	78.3*	i	6.7	1.9	6.5	-1.1
O=C(/C(=N/N=C/c1ccc(O)c(O)c1O)c1ccccc1)c1ccccc1	77.5	i	57.9*	2.0	10.7	-4.6
COc1ccccc1C(=O)Nc1ccccc1N1CCCCC1	96.5	i	-6.5	-0.8	67.1*	2.6
CCOc1ccc(S(=O)(=O)Nc2ccccc2C(=O)NCC2CCCO2)cc1 (centres undefined)	105.2	i	1.3	2.9	-2.7	1.0
CCCCNC(=O)[C@H]1C[C@H]1[C@@H](O)[C@H](CO)NC(=O)[C@H](Cc1ccccc1)NC(=O)OC(C)(C)C	102.2	i	7.5	-2.1	7.3	4.0
Cn1cnnc1SCC(=O)Nc1cc(C(F)(F)F)ccc1N1CCOCC1	99.8	i	6.6	2.1	-6.1	2.5
Cc1oc(-c2ccccc2Cl)nc1CS(=O)(=O)CC(=O)N1CCOCC1	99.7	i	-1.7	0.2	-2.3	-2.9
COCCNC(=O)C(c1ccc(C)o1)N(CCOC)C(=O)Cn1nnc2ccccc21 (centres undefined)	90.3	i	-7.2	0.3	-2.0	-1.5
CCC(=NNC(=O)c1ccc2c(c1)nc(C)n2CC)c1cc(F)ccc1O	83.7	.	52.2*	-28.5	-7.7	-0.5
